In brackets after ≈: the same amount, converted by molar mass. Activity calls are given as the source filed them. The rule behind the calls is not given here. Some results are limits rather than exact numbers.

Broadly, the IC50 is the concentration needed to halve the response being measured. Low readings indicate inhibition by little substance, high ones a need for much substance. The MIC is the lowest concentration found to suppress growth. What is called Km is the substrate concentration at which the rate is half of its maximum. The kcat is the number of substrate molecules converted per active site and unit of time at saturation.

A short description of assay [1]: Inhibition of Carnobacterium divergens BM4489 penicillinase Cad-1. The procedure, abridged: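 CAD-1 carried a C-terminal His6 tag and was expressed in E. coli BL21-CodonPlus(DE3)-RIPL from pAT514. It was purified by Ni affinity and Superdex 75 gel filtration. Enzyme was preincubated with varied inhibitor for 30 min at 25°C in 100 mM sodium phosphate pH 7.0, then 100 µM nitrocefin was added. Initial hydrolysis rates were followed spectrophotometrically. IC50 is the inhibitor concentration halving the rate.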

Assay [2] in a line: Ratio of IC50 for beta-lactamase TEM-1 over IC50 for Carnobacterium divergens BM4489 penicillinase Cad-1.
Assay [3] relates to Carnobacterium divergens. In words: Antimicrobial activity against Carnobacterium divergens CIP101029 at 0.5 McFarland inoculum size by E-test. The assay is classed as functional.
Assay [4] concerns Carnobacterium divergens. The assay can be described thus: Antimicrobial activity against Carnobacterium divergens CIP101029 at 3 McFarland inoculum size by E-test. In kind it is functional.
Assay [5] concerns Carnobacterium divergens. In words: Antimicrobial activity against Carnobacterium divergens BM4489 expressing beta-lactamase CAD1 at 0.5 McFarland inoculum size by E-test. In kind it is functional.
In assay [6] the test system is Carnobacterium divergens. The assay can be described thus: Antimicrobial activity against Carnobacterium divergens BM4489 expressing beta-lactamase CAD1 at 3 McFarland inoculum size by E-test. In kind it is functional.
Assay [7] has as its system Carnobacterium divergens. The assay can be described thus: Antimicrobial activity against Carnobacterium divergens BM4490 expressing beta-lactamase CAD1 at 0.5 McFarland inoculum size by E-test. The assay is classed as functional, organism-based.
Assay [8] relates to Carnobacterium divergens. The assay can be described thus: Antimicrobial activity against Carnobacterium divergens BM4490 expressing beta-lactamase CAD1 at 3 McFarland inoculum size by E-test. In kind it is functional, organism-based. Conditions: 3 M.
Assay [9] concerns Carnobacterium divergens. In words: Activity of Carnobacterium divergens BM4489 penicillinase Cad-1 assessed as initial rate of hydrolysis by spectrophotometer.
In assay [10] the test system is Carnobacterium divergens. The assay can be described thus: Ratio of Kcat to Km of Carnobacterium divergens BM4489 penicillinase Cad-1.
For assay [11], the system named is Carnobacterium divergens. In words: Ratio of Kcat to Km of Carnobacterium divergens BM4489 penicillinase Cad-1 relative to benzyl-penicillin.
Assay [12] relates to Carnobacterium divergens. The assay can be described thus: Activity of Carnobacterium divergens BM4489 penicillinase Cad-1 at 1 uM enzyme concentration assessed as initial rate of hydrolysis by spectrophotometer.
Assay [13] has as its system Escherichia coli. In words: Antimicrobial activity against Escherichia coli BL21 (DE3) by E-test. The assay is classed as functional. Put shortly:
(§1)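 MICs read by E-test strips on Mueller-Hinton agar.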

The subject of assay [14] is Escherichia coli. The assay can be described thus: Antimicrobial activity against Escherichia coli BL21 (DE3) harboring pAT514 by E-test. The assay is classed as functional. The procedure, abridged: as §1

In the case of `O=C(O)[C@H]1/C(=C/CO)O[C@@H]2CC(=O)N21` [CLAVULANIC ACID], half-maximal inhibition in assay [1] (IC50) required 4.7 µM. Moreover, in assay [2], the Ratio IC50 was determined as 60.

As to `Cc1onc(-c2ccccc2)c1C(=O)N[C@@H]1C(=O)N2[C@@H]1SC(C)(C)[C@@H]2C(=O)O` [OXACILLIN], the minimal inhibitory concentration (MIC) was 16 µg/mL (≈ 39.9 µM) in the assay with Carnobacterium divergens [3], 24 µg/mL (≈ 59.8 µM) against Carnobacterium divergens [4], 24 µg/mL (≈ 59.8 µM) against Carnobacterium divergens [5] and 24 µg/mL (≈ 59.8 µM) against Carnobacterium divergens [6]. For the same compound, the MIC result in the assay on Carnobacterium divergens [7] and in the assay with Carnobacterium divergens [8] was “Active” each time. Besides, the Km in the assay on Carnobacterium divergens [9] amounted to 21 µM. Also, the turnover number (kcat) in the assay with Carnobacterium divergens [9] was 62 s⁻¹. Moreover, the results for the kcat/Km with Carnobacterium divergens [10] and in the assay with Carnobacterium divergens [11] were 2.95e+06 M⁻¹ s⁻¹ and 45, respectively.

With `CO/N=C(\C(=O)N[C@@H]1C(=O)N2C(C(=O)O)=C(COC(N)=O)CS[C@H]12)c1ccco1`, the outcome with Carnobacterium divergens [12] was inactive.

For `CO[C@@]1(NC(=O)Cc2cccs2)C(=O)N2C(C(=O)O)=C(COC(N)=O)CS[C@@H]21`, the outcome in the assay on Carnobacterium divergens [12] was inactive.

In the case of `CC1(C)S[C@@H]2[C@H](NC(=O)[C@H](N)c3ccccc3)C(=O)N2[C@H]1C(=O)O` [AMPICILLIN], the MIC in the assay on Carnobacterium divergens [3] is 1.5 µg/mL (≈ 4.29 µM); against Carnobacterium divergens [4] it was 2 µg/mL (≈ 5.72 µM); against Carnobacterium divergens [5], 3 µg/mL (≈ 8.59 µM); against Carnobacterium divergens [6], 24 µg/mL (≈ 68.7 µM); with Escherichia coli [13], 0.75 µg/mL (≈ 2.15 µM); with Escherichia coli [14], more than 256 µg/mL. The MIC result in the assay on Carnobacterium divergens [7] and with Carnobacterium divergens [8] was “Active” in each case. Further, the Km in the assay with Carnobacterium divergens [9] stood at 48 µM. Moreover, in the assay on Carnobacterium divergens [9], the catalytic constant (kcat) stood at 153 s⁻¹. The figures for the kcat/Km with Carnobacterium divergens [10] and in the assay on Carnobacterium divergens [11] were 3.19e+06 M⁻¹ s⁻¹ and 48, respectively.

For the compound `C[C@H]1[C@H](NC(=O)/C(=N\OC(C)(C)C(=O)O)c2csc(N)n2)C(=O)N1S(=O)(=O)O` [AZTREONAM], the minimum inhibitory concentration (MIC) in the assay on Carnobacterium divergens [3] was more than 256 µg/mL; with Carnobacterium divergens [4] it was more than 256 µg/mL; with Carnobacterium divergens [5], more than 256 µg/mL; with Carnobacterium divergens [6], more than 256 µg/mL; in the assay on Escherichia coli [13], less than 0.016 µg/mL; with Escherichia coli [14], less than 0.016 µg/mL. Moreover, the MIC entry in the assay on Carnobacterium divergens [7] and in the assay on Carnobacterium divergens [8] was “Active” in each case. Besides, the outcome in the assay on Carnobacterium divergens [12] was Active.

Turning to `CC1(C)S[C@@H]2[C@H](NC(=O)Cc3ccccc3)C(=O)N2[C@H]1C(=O)O` [PENICILLIN G], the minimal inhibitory concentration (MIC) in the assay on Carnobacterium divergens [3] was 3 µg/mL (≈ 8.97 µM); against Carnobacterium divergens [4], 6 µg/mL (≈ 17.9 µM); against Carnobacterium divergens [5] it was 12 µg/mL (≈ 35.9 µM); with Carnobacterium divergens [6], 96 µg/mL (≈ 287 µM); in the assay with Escherichia coli [13], 4 µg/mL (≈ 12 µM); in the assay with Escherichia coli [14], more than 256 µg/mL. Further, the minimum inhibitory concentration (MIC) entry with Carnobacterium divergens [7] and with Carnobacterium divergens [8] was “Active” throughout. Also, in the assay with Carnobacterium divergens [9], the Km turned out to be 27 µM. The kcat in the assay on Carnobacterium divergens [9] turned out to be 178 s⁻¹. The kcat/Km with Carnobacterium divergens [10] turned out to be 6.6e+06 M⁻¹ s⁻¹.

In the case of `CO/N=C(\C(=O)N[C@@H]1C(=O)N2C(C(=O)[O-])=C(C[N+]3(C)CCCC3)CS[C@H]12)c1csc(N)n1`, the result in the assay with Carnobacterium divergens [12] was inactive.

For the compound `O=C(Cc1cccs1)N[C@@H]1C(=O)N2C(C(=O)[O-])=C(C[n+]3ccccc3)CS[C@H]12`, in the assay on Carnobacterium divergens [9], the Michaelis-Menten constant (Km) was found to be 26 µM and the kcat was determined as 0.56 s⁻¹. For the same compound, the kcat/Km in the assay on Carnobacterium divergens [10] is 22000 M⁻¹ s⁻¹. Further, the kcat/Km in the assay with Carnobacterium divergens [11] is 0.3.

Take `C[C@@H](O)[C@H]1C(=O)N2C(C(=O)O)=C(SCCNC=N)C[C@H]12` [IMIPENEM ANHYDROUS]: the MIC turned out to be 0.19 µg/mL (≈ 0.635 µM) with Carnobacterium divergens [3]; 0.19 µg/mL (≈ 0.635 µM) in the assay with Carnobacterium divergens [4]; 0.19 µg/mL (≈ 0.635 µM) with Carnobacterium divergens [5]; 0.19 µg/mL (≈ 0.635 µM) against Carnobacterium divergens [6]; 0.25 µg/mL (≈ 0.835 µM) in the assay with Escherichia coli [13]; 0.19 µg/mL (≈ 0.635 µM) with Escherichia coli [14]. Besides, the MIC entry in the assay on Carnobacterium divergens [7] and in the assay on Carnobacterium divergens [8] was “Active” each time.

As to `CO/N=C(\C(=O)N[C@@H]1C(=O)N2C(C(=O)O)=C(COC(C)=O)CS[C@H]12)c1csc(N)n1` [CEFOTAXIME], the MIC is more than 256 µg/mL with Carnobacterium divergens [3]; more than 256 µg/mL with Carnobacterium divergens [4]; more than 256 µg/mL against Carnobacterium divergens [5]; more than 256 µg/mL against Carnobacterium divergens [6]; less than 0.016 µg/mL in the assay with Escherichia coli [13]. The minimal inhibitory concentration (MIC) result with Carnobacterium divergens [7] and with Carnobacterium divergens [8] was “Active” each time. The outcome in the assay on Carnobacterium divergens [12] was inactive.

As to `CC1(C)S[C@@H]2[C@H](NC(=O)[C@H](N)c3ccc(O)cc3)C(=O)N2[C@H]1C(=O)O` [AMOXICILLIN], the MIC in the assay with Carnobacterium divergens [3] is 0.75 µg/mL (≈ 2.05 µM); against Carnobacterium divergens [4], 2 µg/mL (≈ 5.47 µM); against Carnobacterium divergens [5], 4 µg/mL (≈ 10.9 µM); in the assay with Carnobacterium divergens [6], 16 µg/mL (≈ 43.8 µM); in the assay with Escherichia coli [13] it was 1.5 µg/mL (≈ 4.1 µM); with Escherichia coli [14], more than 256 µg/mL. The minimal inhibitory concentration (MIC) result with Carnobacterium divergens [7] and in the assay on Carnobacterium divergens [8] was “Active” throughout.

In the case of `CC1(C)S[C@@H]2[C@H](NC(=O)[C@H](C(=O)O)c3ccsc3)C(=O)N2[C@H]1C(=O)O` [TICARCILLIN], the minimal inhibitory concentration (MIC) against Carnobacterium divergens [3] was 24 µg/mL (≈ 62.4 µM); against Carnobacterium divergens [4], 24 µg/mL (≈ 62.4 µM); against Carnobacterium divergens [5], 32 µg/mL (≈ 83.2 µM); against Carnobacterium divergens [6] it was 128 µg/mL (≈ 333 µM); in the assay on Escherichia coli [13], 0.75 µg/mL (≈ 1.95 µM); in the assay with Escherichia coli [14], more than 256 µg/mL. Moreover, the minimal inhibitory concentration (MIC) result in the assay on Carnobacterium divergens [7] and in the assay with Carnobacterium divergens [8] was “Active” each time. The Michaelis-Menten constant (Km) in the assay on Carnobacterium divergens [9] is 106 µM. In addition, the kcat with Carnobacterium divergens [9] was determined as 35 s⁻¹. Moreover, the values for the kcat/Km in the assay with Carnobacterium divergens [10] and in the assay on Carnobacterium divergens [11] were 330000 M⁻¹ s⁻¹ and 5, respectively.

As for `CC1(C)[C@H](C(=O)O)N2C(=O)C[C@H]2S1(=O)=O` [SULBACTAM], in assay [1], half-maximal inhibition (IC50) was put at 43.5 µM.

Take `CC(C)(O/N=C(\C(=O)N[C@@H]1C(=O)N2C(C(=O)[O-])=C(C[n+]3ccccc3)CS[C@H]12)c1csc(N)n1)C(=O)O` [CEFTAZIDIME]: the minimal inhibitory concentration (MIC) against Carnobacterium divergens [3] was more than 256 µg/mL; against Carnobacterium divergens [4], more than 256 µg/mL; in the assay with Carnobacterium divergens [5], more than 256 µg/mL; in the assay with Carnobacterium divergens [6] it was more than 256 µg/mL; with Escherichia coli [13], 0.064 µg/mL (≈ 0.117 µM); against Escherichia coli [14] it was 0.047 µg/mL (≈ 0.086 µM). Besides, the minimal inhibitory concentration (MIC) entry in the assay on Carnobacterium divergens [7] and with Carnobacterium divergens [8] was “Active” throughout. The result in the assay on Carnobacterium divergens [12] was inactive.

Take `CCN1CCN(C(=O)N[C@@H](C(=O)N[C@@H]2C(=O)N3[C@@H]2SC(C)(C)[C@@H]3C(=O)O)c2ccccc2)C(=O)C1=O` [PIPERACILLIN]: the minimal inhibitory concentration (MIC) in the assay on Carnobacterium divergens [3] is 12 µg/mL (≈ 23.2 µM); against Carnobacterium divergens [4], 32 µg/mL (≈ 61.8 µM); in the assay with Carnobacterium divergens [5], 64 µg/mL (≈ 124 µM); with Carnobacterium divergens [6], 128 µg/mL (≈ 247 µM); against Escherichia coli [13], 0.38 µg/mL (≈ 0.734 µM); against Escherichia coli [14] it was more than 256 µg/mL. Moreover, the minimum inhibitory concentration (MIC) entry in the assay with Carnobacterium divergens [7] and with Carnobacterium divergens [8] was “Active” in each case. The Km with Carnobacterium divergens [9] turned out to be 70 µM. Moreover, in the assay on Carnobacterium divergens [9], the kcat is 64 s⁻¹. The kcat/Km in the assay with Carnobacterium divergens [10] came out at 914000 M⁻¹ s⁻¹; in the assay with Carnobacterium divergens [11] it was 14.

Regarding `CC1(C)S[C@@H]2[C@H](NC(=O)C(C(=O)O)c3ccccc3)C(=O)N2[C@H]1C(=O)O` (some centres undefined), the Michaelis constant (Km) in the assay on Carnobacterium divergens [9] worked out at 245 µM. Moreover, in the assay on Carnobacterium divergens [9], the catalytic constant (kcat) is 6 s⁻¹. Moreover, the kcat/Km is 24000 M⁻¹ s⁻¹ with Carnobacterium divergens [10] and 0.4 with Carnobacterium divergens [11].

The compound `C[C@]1(Cn2ccnn2)[C@H](C(=O)O)N2C(=O)C[C@H]2S1(=O)=O` [TAZOBACTAM] came in with an IC50 in assay [1] of 0.27 µM.

Source of the values: ChEMBL document CHEMBL1151476, “Genetic and biochemical characterization of CAD-1, a chromosomally encoded new class A penicillinase from Carnobacterium divergens” (Antimicrob Agents Chemother, 2008).
